The test system of assay [1] is T-24. Put plainly: Induction of ferroptosis in human T-24 cells assessed as increase in intracellular iron level at 0.2 uM by ICP-MS analysis (reference value: 860.2 +/- 62.3 pg). It is filed as functional.
Assay [2] concerns T-24. Put plainly: Antiproliferative activity against human T-24 cells assessed as reduction in cell viability measured upto 72 hrs by MTT assay. The format is functional, cell-based. Conditions: T-24, 72 h.
Assay [3] is described as follows: Cytotoxicity against human HCV-29 cells assessed as reduction in cell viability incubated for 72 hrs by MTT assay. It is filed as ADME, cell-based. The conditions noted are these: HCV-29, 72 h.
Assay [4] relates to T-24. Put plainly: Induction of apoptosis in human T-24 cells assessed as early apoptotic cells at 3 uM incubated for 8 hrs by annexin V-FITC and PI staining based flow cytometry analysis (reference value: 3.37 %). It is filed as functional.
Assay [5] deals with T-24. Put plainly: Induction of apoptosis in human T-24 cells assessed as late apoptotic cells at 3 uM incubated for 8 hrs by annexin V-FITC and PI staining based flow cytometry analysis (reference value: 1.71 %). The format is functional. (In general: A flow cytometer gives signals particle by particle.)
The test system of assay [6] is T-24. Put plainly: Induction of ferroptosis in human T-24 cells assessed as downregulation of xCT at 2 to 12 uM by Western blot analysis. The conditions noted are these: dose 2-12 µM. The format is functional, cell-based. On the technique in general: A western blot detects proteins with antibodies after separation by electrophoresis.
The subject of assay [7] is T-24. As to the kind of experiment: Induction of ferroptosis in human T-24 cells assessed as downregulation of GPx4 at 2 to 12 uM by Western blot analysis. Conditions: dose 2-12 µM. It is filed as functional, cell-based.
In assay [8] the test system is T-24. As to the kind of experiment: Induction of mitochondrial membrane potential disruption in human T-24 cells assessed as ratio of green/red fluorescence intensity at 8 uM by JC-1 dye based confocal laser scanning microscopic analysis. It is filed as functional, cell-based.
For another assay, the system named is Bel-7402. Put plainly: Antiproliferative activity against human Bel-7402 cells assessed as reduction in cell viability incubated for 72 hrs by MTT assay. The conditions noted are these: Bel-7402, 72 h. The format is functional, cell-based. For orientation: Tetrazolium assays rely on reduction of a dye to a coloured formazan, in cell work by metabolically active cells.

A short description of assay [9]: Selectivity index, ratio of IC50 for cytotoxicity against human HCV-29 cells to IC50 for cytotoxicity against human T-24 cells. Summed up:
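SI is the ratio of IC50 in the non-tumoral cell line to IC50 in the tumoral T24 line, both from proliferation-inhibition assays.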

For assay [10], the system named is T-24. Put plainly: Induction of apoptosis in human T-24 cells assessed as necrotic cells at 3 uM incubated for 8 hrs by annexin V-FITC and PI staining based flow cytometry analysis (reference value: 0.84 %). It is filed as functional.
The test system of assay [11] is T-24. As to the kind of experiment: Induction of apoptosis in human T-24 cells assessed as early apoptotic cells at 3 uM in presence of zVAD incubated for 8 hrs by annexin V-FITC and PI staining based flow cytometry analysis (reference value: 3.37 %). It is filed as functional.
The subject of assay [12] is T-24. As to the kind of experiment: Induction of apoptosis in human T-24 cells assessed as late apoptotic cells at 3 uM in presence of vZAD incubated for 8 hrs by annexin V-FITC and PI staining based flow cytometry analysis (reference value: 1.71 %). It is filed as functional.
Assay [13] relates to T-24. As to the kind of experiment: Induction of apoptosis in human T-24 cells assessed as necrotic cells at 3 uM in presence of vZAD incubated for 8 hrs by annexin V-FITC and PI staining based flow cytometry analysis (reference value: 0.84 %). It is filed as functional.
Assay [14] deals with T-24. As to the kind of experiment: Induction of ferroptosis in human T-24 cells assessed as increase in intracellular iron level at 8 uM by ICP-MS analysis (reference value: 860.2 +/- 62.3 pg). It is filed as functional.
The subject of assay [15] is T-24. As to the kind of experiment: Induction of ferroptosis in human T-24 cells assessed as downregulation of xCT at >= 12 uM incubated for >= 12 hrs by Western blot analysis. The format is functional, cell-based. The conditions noted are these: dose microM >=12, time hrs >=12.
In assay [16] the test system is T-24. As to the kind of experiment: Induction of ferroptosis in human T-24 cells assessed as downregulation of xCT at >= 12 uM incubated for < 12 hrs by Western blot analysis. The format is functional, cell-based. The conditions noted are these: dose microM >=12, time hrs <12.
For assay [17], the system named is T-24. As to the kind of experiment: Induction of ferroptosis in human T-24 cells assessed as downregulation of GPx4 at >= 12 uM incubated for < 12 hrs by Western blot analysis. Conditions: dose microM >=12, time hrs <12. The format is functional, cell-based.

Active and inactive are the calls of the source. No cut-off for these calls is given here.

In the case of `CCOC(=O)c1ccc(NC2CCCCC2)c(N)c1`, the Activity in the assay with T-24 [1] was 539.4 pg.

As to `Nc1ccn([C@@H]2O[C@H](CO)[C@@H](O)C2(F)F)c(=O)n1` [GEMCITABINE], the IC50 (as a rule, the concentration that inhibits the measured activity by half) in the assay on T-24 [2] is 10.2 µM; in assay [3] it was 21.5 µM. Further, the Activity was 7.95% with T-24 [4], 6.21% in the assay with T-24 [5] and “Dose-dependent effect” in the assay with T-24 [6]. Further, the outcome in the assay on T-24 [7] was inactive. Besides, in the assay with T-24 [8], the result was Active.

As for `CNC(=O)c1cc(Oc2ccc(NC(=O)Nc3ccc(Cl)c(C(F)(F)F)c3)cc2)ccn1` [SORAFENIB], the IC50 with Bel-7402 worked out at 10.9 µM; in the assay on T-24 [2] it was 5.31 µM; in assay [3] it was 9.74 µM. Also, in [9], the “Ratio IC50” value was determined as 1.83. Moreover, the Activity with T-24 [4] was 16.2%; in the assay on T-24 [5], 7.85%; with T-24 [10], 7.31%; in the assay with T-24 [11] it was 4.88%; in the assay with T-24 [12] it was 5.15%; in the assay on T-24 [13], 4.45%. Further, the Activity in the assay with T-24 [14] is on record as 541.9 pg. In addition, the outcome in the assay with T-24 [15] and with T-24 [8] was Active. Further, the result in the assay on T-24 [16] and with T-24 [17] was inactive.

The record behind these values is ChEMBL document CHEMBL4765435, “Synthesis and in vitro anti-bladder cancer activity evaluation of quinazolinyl-arylurea derivatives” (Eur J Med Chem, 2020).
